Measurements pooled from the literature.
Protocols differ between the studies behind these lines.
Target: Homeodomain-interacting protein kinase 4 (HIPK4, Homo sapiens, UniProt Q8NE63)
Residues used in one study (Q8NE63 1-616): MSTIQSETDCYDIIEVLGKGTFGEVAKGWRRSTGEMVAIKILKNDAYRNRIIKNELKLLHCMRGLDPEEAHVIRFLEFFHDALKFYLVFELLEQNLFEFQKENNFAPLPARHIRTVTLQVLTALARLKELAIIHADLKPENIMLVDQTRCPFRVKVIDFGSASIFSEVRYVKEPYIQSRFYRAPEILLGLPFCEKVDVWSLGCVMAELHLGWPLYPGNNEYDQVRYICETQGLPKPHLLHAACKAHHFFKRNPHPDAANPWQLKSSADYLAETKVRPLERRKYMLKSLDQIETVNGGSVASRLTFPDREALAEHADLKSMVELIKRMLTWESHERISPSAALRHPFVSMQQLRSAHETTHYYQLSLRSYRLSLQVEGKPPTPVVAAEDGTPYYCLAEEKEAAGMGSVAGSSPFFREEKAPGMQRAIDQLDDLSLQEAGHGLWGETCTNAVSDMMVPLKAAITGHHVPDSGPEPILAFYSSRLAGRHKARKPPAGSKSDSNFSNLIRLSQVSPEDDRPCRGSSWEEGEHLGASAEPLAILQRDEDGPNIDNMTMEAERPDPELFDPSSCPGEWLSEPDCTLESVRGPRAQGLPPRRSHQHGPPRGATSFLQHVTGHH

| Structure (SMILES) | read-out | method | tested at | remaining binding |
| --- | --- | --- | --- | --- |
| Nc1c(C(=O)NCc2ccc(C(=O)NCCCC3CCCCC3)cc2)cnn1-c1ccccc1 | cell-free assay | competition with immobilised ligand | 0.1 µM | 100% |
| F[C@@H]1CCN(c2nccc(-c3cnn4ncccc34)n2)C1 | binding |  | 1 µM | 90% |
| CN(C(=O)c1ccccc1)c1cc(N(C)c2ccc3c(c2)CCc2ccc(C(=O)NCCN4CCOCC4)cc2C3=O)ccc1F | cell-free assay | competition with immobilised ligand | 1 µM | 100% |
| O=C(NCCCN1CCOCC1)c1ccc(Nc2nccc(-c3cc4ccccc4s3)n2)cc1 | binding | competition with immobilised ligand | 1 µM | 5.8% |
| N[C@H]1CCN(c2nccc(-c3cnn4ncccc34)n2)C1 | binding |  | 1 µM | 33% |
| O=C(Nc1c[nH]nc1C(=O)NC1CCNCC1)c1cc(F)cc(F)c1 | binding | competition with immobilised ligand | 1 µM | 59% |
| Nc1ncc2c(n1)-c1c([nH]c3ccc(C#CC4CC4)cc13)CCCC2 | binding | competition with immobilised ligand | 1 µM | 95% |
| FC(F)(F)Oc1cccc(-c2cnc3ccc(-c4ccncc4)nn23)c1 | cell-free assay | competition with immobilised ligand | 5 µM | 5.2% |
| CN(C)c1ncc(F)c(-c2cnn3ncccc23)n1 | binding |  | 1 µM | 100% |
| COc1cnc(Nc2cccc(S(N)(=O)=O)c2)nc1N1CCN(c2ccccc2)C(=O)C1 | binding | competition with immobilised ligand | 1 µM | 91% |
| O=C(O)[C@H]1[C@H](Cn2nnc3ccccc3c2=O)CC[C@@H]1C(=O)c1ccc(OCCC2CCOCC2)cc1 | cell-free assay | competition with immobilised ligand | 1 µM | 100% |
| O=C(NCCCN1CCOCC1)c1ccc(Nc2ncc(Cl)c(-c3ccc(Cl)s3)n2)cc1 | binding | competition with immobilised ligand | 1 µM | 14% |
| CN(c1ccnc(CNc2nc(Nc3ccc4c(c3)CC(=O)N4)ncc2C(F)(F)F)n1)S(C)(=O)=O | cell-free assay | competition with immobilised ligand | 1 µM | 35% |
| C[C@H]1CCN(c2nccc(-c3cnn4ncccc34)n2)C1 | binding |  | 1 µM | 80% |
| Cc1cc(C)c(-n2ccn3nc(-c4cccnc4)cc23)cc1NC(=O)c1cc(C#N)cc(S(F)(F)(F)(F)F)c1 | cell-free assay | competition with immobilised ligand | 0.1 µM | 95.6% |
| COc1cnc(Nc2cccc(S(N)(=O)=O)c2)nc1N1CCN(c2ccccc2)CC1 | binding | competition with immobilised ligand | 1 µM | 99% |
| CN(c1nccc(-c2cnn3ncccc23)n1)C1CC1 | binding |  | 1 µM | 99% |
| O=c1nc(-c2ccccn2)sc2ccccc12 | binding | competition with immobilised ligand | 1 µM | 85% |
| COc1ccnn2ncc(-c3ccnc(N(C)C)n3)c12 | binding |  | 1 µM | 100% |
| O=C(c1ccc(Nc2ncc(Cl)c(-c3ccc(Cl)s3)n2)cc1)N1CCC(N2CCCC2)CC1 | binding | competition with immobilised ligand | 1 µM | 3.6% |
| C[C@@H]1CN(c2cc(-c3n[nH]c4ccc(OC5(C)CC5)cc34)ncn2)C[C@H](C)O1 | cell-free assay | competition with immobilised ligand | 0.1 µM | 97% |
| C[C@@H](c1ccc(-n2cnc3c(N)ncnc32)cc1)N1CCc2nn(C)c(Cc3ccccc3)c2C1=O | binding | competition with immobilised ligand | 0.1 µM | 100% |
